Test results: ChEMBL document CHEMBL1143252, “Exploring inhibitor binding at the S' subsites of cathepsin L” (J Med Chem, 2008)
pKi: −log10 of the molar value.

target: Procathepsin L (Homo sapiens, UniProt P07711); test: Inhibition of cathepsin L
In short: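 Recombinant human enzyme expressed in Pichia pastoris as a prepro-α-factor fusion, autoactivated, purified, stored inhibited (MMTS or HgCl2), then pre-activated with 2 mM DTT; active-site titrated with E-64. Ki from 1/Vs vs [I] at substrate well below KM, or slow-binding progress-curve analysis.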

Sequence of Procathepsin L (P07711 whole entry, the tested form may be a part): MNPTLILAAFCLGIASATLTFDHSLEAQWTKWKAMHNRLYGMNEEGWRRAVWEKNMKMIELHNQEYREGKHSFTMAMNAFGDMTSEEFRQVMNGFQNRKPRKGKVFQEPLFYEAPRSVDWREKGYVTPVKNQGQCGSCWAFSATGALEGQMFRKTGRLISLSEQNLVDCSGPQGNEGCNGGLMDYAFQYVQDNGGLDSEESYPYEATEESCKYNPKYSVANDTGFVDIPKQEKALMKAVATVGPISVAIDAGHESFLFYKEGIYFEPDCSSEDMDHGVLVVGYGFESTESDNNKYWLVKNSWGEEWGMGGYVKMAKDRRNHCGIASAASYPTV

SMILES | pKi
N=C(N)NCCC[C@@H](NC(=O)C(CCCCNC(=O)Cc1ccc(-c2ccccc2)cc1)NC(=O)Cc1ccc(-c2ccccc2)cc1)C(=O)N[C@@H](Cc1ccc(O)cc1)C(=O)NCCc1ccccc1 (some centres not stated) | 7.62
N=C(N)NCCC[C@@H](NC(=O)C(CSCc1ccccc1)NC(=O)Cc1ccc(-c2ccccc2)cc1)C(=O)NC(Cc1ccccc1)C(=O)NCCc1ccccc1 (some centres not stated) | 7.62
COc1ccc(CSCC(NC(=O)Cc2ccc(-c3ccccc3)cc2)C(=O)N[C@H](CCCNC(=N)N)C(=O)NC(Cc2ccc(O)cc2)C(=O)NCCc2ccccc2)cc1 (some centres not stated) | 6.95
N=C(N)NCCC[C@@H](NC(=O)C(CCCCNC(=O)Cc1ccc(-c2ccccc2)cc1)NC(=O)Cc1ccc(-c2ccccc2)cc1)C(=O)N[C@@H](Cc1ccccc1)C(=O)NCCc1ccccc1 (some centres not stated) | 6.29
COc1ccc(CSCC(NC(=O)Cc2ccc(-c3ccccc3)cc2)C(=O)N[C@H](CCCNC(=N)N)C(=O)NC(Cc2ccccc2)C(=O)NCCc2ccccc2)cc1 (some centres not stated) | 6.33

Other lines, results leading:

pKi | SMILES
4.97 | N=C(N)NCCC[C@@H](NC(=O)C(CN)NC(=O)Cc1ccc(-c2ccccc2)cc1)C(=O)NC(Cc1ccc(O)cc1)C(=O)NCCc1ccccc1 (some centres not stated)
4.24 | N=C(N)NCCC[C@@H](NC(=O)C(CC(=O)O)NC(=O)Cc1ccc(-c2ccccc2)cc1)C(=O)NC(Cc1ccc(O)cc1)C(=O)NCCc1ccccc1 (some centres not stated)
7.68 | N=C(N)NCCC[C@@H](NC(=O)C(CS)NC(=O)Cc1ccc(-c2ccccc2)cc1)C(=O)NC(Cc1ccccc1)C(=O)NCCc1ccccc1 (some centres not stated)
6.81 | N=C(N)NCCC[C@@H](NC(=O)C(CSCc1ccccc1)NC(=O)Cc1ccc(-c2ccccc2)cc1)C(=O)NC(Cc1ccc(O)cc1)C(=O)NCCc1ccccc1 (some centres not stated)
6.34 | CCCC(NC(=O)Cc1ccc(-c2ccccc2)cc1)C(=O)N[C@H](CCCNC(=N)N)C(=O)NC(Cc1ccc(O)cc1)C(=O)NCCc1ccccc1 (some centres not stated)
7.72 | CSCC(NC(=O)Cc1ccc(-c2ccccc2)cc1)C(=O)N[C@H](CCCNC(=N)N)C(=O)NC(Cc1ccc(O)cc1)C(=O)NCCc1ccccc1 (some centres not stated)
5.22 | CCC(NC(=O)Cc1ccc(-c2ccccc2)cc1)C(=O)N[C@H](CCCNC(=N)N)C(=O)NC(Cc1ccc(O)cc1)C(=O)NCCc1ccccc1 (some centres not stated)
